We go through ten molecules from ChEMBL document CHEMBL1146946, “Synthesis of novel benzofuran isoxazolines as protein tyrosine phosphatase 1B inhibitors” (Bioorg Med Chem Lett, 2006).

One experiment deals with Rattus norvegicus. As to the kind of experiment: Antihyperglycemic activity in Streptozotocin-induced diabetic rat at 100 mg/kg. It is filed as functional.
Experiment [1] has as its target T1, Tyrosine-protein phosphatase non-receptor type 1 (Homo sapiens) (UniProt P18031).
T1 sequence (whole entry): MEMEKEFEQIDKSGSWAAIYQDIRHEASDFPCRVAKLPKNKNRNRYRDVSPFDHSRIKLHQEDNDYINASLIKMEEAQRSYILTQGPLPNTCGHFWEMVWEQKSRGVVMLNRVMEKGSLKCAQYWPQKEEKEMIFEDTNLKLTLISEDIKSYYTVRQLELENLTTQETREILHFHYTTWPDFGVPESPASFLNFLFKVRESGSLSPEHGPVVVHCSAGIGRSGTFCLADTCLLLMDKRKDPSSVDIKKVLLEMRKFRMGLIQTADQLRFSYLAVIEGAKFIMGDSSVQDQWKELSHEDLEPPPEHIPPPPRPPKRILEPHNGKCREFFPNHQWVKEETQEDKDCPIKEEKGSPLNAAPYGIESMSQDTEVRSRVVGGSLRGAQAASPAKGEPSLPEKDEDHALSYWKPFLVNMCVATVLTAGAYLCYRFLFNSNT
The experiment can be described thus: Inhibition of PTP1B at 100 uM. Put shortly:
(§1)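 Test compound preincubated 10 min with enzyme in the reaction system before residual phosphatase activity was read. Substrate was 10 mM p-nitrophenylphosphate in 50 mM HEPES pH 7.0 with 1 mM each of EDTA and DTT. The reaction was stopped with 0.1 N NaOH and absorbance read at 410 nm. No-enzyme blanks run in parallel corrected for non-enzymic hydrolysis.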

Experiment [2] concerns the target T2, Tyrosine-protein phosphatase non-receptor type 1 (Homo sapiens, UniProt P18031).
T2 sequence (P18031 whole entry): T1 sequence (whole entry)
As to the kind of experiment: Inhibition of PTP1B. The procedure, abridged: as §1

One may read the inhibition in vivo as the change of the read-out against control, counted positive when it falls. A higher inhibition in vivo goes with a strong effect. One may read the inhibition as how much of the control response was suppressed. In general, IC50 refers to the midpoint of a concentration-inhibition curve. A low value points to greater potency. In general, Ki refers to a measure of affinity in units of concentration, obtained from inhibition or displacement. Low values mean a stronger hold on the target, high ones a looser hold on the target.

In the experiment on Rattus norvegicus, `COc1c(-c2ccccc2)oc2c(ccc3occc32)c1=O` [KARANJIN] showed an inhibition in vivo at 100 mg/kg of 35%. In addition, in experiment [1], the inhibition is 15.8%.

In the case of `COc1c(C2=NOC(c3ccncc3)C2)ccc2occc12` (stereo unspecified), in experiment [1], the inhibition was 14.7%.

In experiment [2], `COc1ccc(C2CC(c3cc(OC)c4occc4c3OC)=NO2)cc1` (stereo unspecified) showed an IC50 of 81 µM and a Ki of 32 µM. For the same molecule, the inhibition in experiment [1] came to 79.6%.

On to `COc1c(C2=NOC(c3ccccn3)C2)ccc2occc12` (stereo unspecified), for which the inhibition in experiment [1] turned out to be 17.4%.

In experiment [2], `COc1c(C2=NOC(c3ccccc3)C2)cc(OC)c2occc12` (stereo unspecified) displayed an IC50 of 76 µM and an inhibition constant Ki of 30 µM. The inhibition in experiment [1] came to 80.4%.

For the molecule `COc1c(C2=NOC(c3ccccn3)C2)cc(OC)c2occc12` (stereo unspecified), in experiment [1], the inhibition is 18.4%.

As to `COc1c(C2=NOC(c3ccccc3)C2)ccc2occc12` (stereo unspecified), in experiment [2], the midpoint of inhibition, the IC50, lay at 227 µM and the Ki stood at 45 µM. In addition, the inhibition in experiment [1] was determined as 22.5%.

Consider `COc1c(C2=NOC(n3ccnc3)C2)ccc2occc12` (stereo unspecified), for which the inhibition in experiment [1] was found to be 14.9%.

In experiment [2], `COc1ccc(C2CC(c3ccc4occc4c3OC)=NO2)cc1` (stereo unspecified) returned an IC50 of 150 µM and a Ki of 27.5 µM. This molecule showed an inhibition in experiment [1] of 49.1%.

On to `COC(=O)C1C(c2ccc3occc3c2OC)=NOC1c1ccccc1` (stereo unspecified), for which, in experiment [2], the IC50 is 199 µM and affinity was put at a Ki of 72.5 µM. For the same molecule, in experiment [1], the inhibition was 18.5%.
